Experimental data of several laboratories.
Effect on: cell growth or viability

SMILES | cell line | method | time | pH | IC50
Cn1cc(-c2ccc3c(c2)ncn3-c2ccc(CC(=O)Nc3cc(C(C)(C)C)on3)cc2)cn1 | NIH3T3 | – | – | – | 34.4 nM
CC(C)C[C@H](NC(=O)[C@H](Cc1ccccc1)NC(=O)c1cnccn1)B(O)O | NCI-H2286 | ATP luminescence | – | – | 6.6 nM
CCCON(Cc1ccc(C(=O)NO)cc1)C(=O)Nc1ccccc1 | HAL-01 | ATP luminescence | 72 h | – | 6650 nM
Nc1nc2sc(CCCCCCc3ccc(C(=O)N[C@@H](CCC(=O)O)C(=O)O)cc3)cc2c(=O)[nH]1 | R2/PCFT4 | – | 96 h | pH 7.2 | > 1000 nM
CN1c2ccccc2C(=O)N2[C@H](C(=O)Nc3ccc(/C=C/C(=O)NO)cc3)Cc3c([nH]c4ccccc34)[C@@H]12 | HUVEC | – | – | – | 7400 nM
Nc1nc2sc(CCCCCCCc3ccc(C(=O)N[C@@H](CCC(=O)O)C(=O)O)cc3)cc2c(=O)[nH]1 | R2/PCFT4 | – | 96 h | pH 7.2 | > 1000 nM
CCCON(Cc1ccc(C(=O)NO)cc1)C(=O)Nc1ccc(N(C)C)cc1 | HAL-01 | ATP luminescence | 72 h | – | 13800 nM
COc1cc2ncnc(Nc3ccc(F)c(Cl)c3)c2cc1NC(=O)N/N=C/c1cccn1CCN1CCN(C)CC1 | PC-3 | MTT | 72 h | – | 2080 nM
COc1cccc2c1C(=O)c1c(O)c3c(c(O)c1C2=O)C[C@@](O)(C(=O)CO)C[C@@H]3O[C@H]1C[C@H](N)[C@H](O)[C@H](C)O1 | HUVEC | MTT | 48 h | – | 2 µg/mL
Nc1nc2sc(CCCCCc3ccc(C(=O)N[C@@H](CCC(=O)O)C(=O)O)cc3)cc2c(=O)[nH]1 | R2/PCFT4 | – | 96 h | pH 7.2 | > 1000 nM
COc1cc(Nc2nccc(-c3cnn4nc(OC)ccc34)n2)cc(C(F)(F)F)c1 | NCI-H1048 | ATP luminescence | – | – | 380 nM
O=C(Nc1cccc2cccnc12)c1cnccn1 | HFF-1 | MTT | – | – | > 30000 nM
Cc1ccc(-c2ccc(O)cc2)c(C(=C2C=CC(=O)C=C2)c2ccc(O)cc2)c1C#Cc1ccc(O)cc1 | HUVEC | MTT | 48 h | – | > 50000 nM
COc1cc2ncnc(Nc3ccc(F)c(Cl)c3)c2cc1NC(=O)N/N=C/CN1CCCC1 | PC-3 | MTT | 72 h | – | 2550 nM
O=c1[nH]cc(F)c(=O)[nH]1 | HUVEC | MTT | 48 h | – | > 50000 nM
CO[C@H]1/C=C\C=C(/C)C(=O)NC2=CC(=O)C(NCCN(C)C)=C(C[C@@H](C)C[C@H](OC)[C@H](O)[C@@H](C)/C=C(\C)[C@@H]1OC(N)=O)C2=O | HUVEC | MTT | – | – | 880 nM
